ChEMBL document CHEMBL1157570, “Development of potent and selective inhibitors of ecto-5'-nucleotidase based on an anthraquinone scaffold” (J Med Chem, 2010)

target: T1, 5'-nucleotidase (Rattus norvegicus) (UniProt P21588); assay: Inhibition of rat ecto-5'-nucleotidase expressed in Sf9 cells at 1 mM by capillary electrophoresis method
T1 sequence (whole entry): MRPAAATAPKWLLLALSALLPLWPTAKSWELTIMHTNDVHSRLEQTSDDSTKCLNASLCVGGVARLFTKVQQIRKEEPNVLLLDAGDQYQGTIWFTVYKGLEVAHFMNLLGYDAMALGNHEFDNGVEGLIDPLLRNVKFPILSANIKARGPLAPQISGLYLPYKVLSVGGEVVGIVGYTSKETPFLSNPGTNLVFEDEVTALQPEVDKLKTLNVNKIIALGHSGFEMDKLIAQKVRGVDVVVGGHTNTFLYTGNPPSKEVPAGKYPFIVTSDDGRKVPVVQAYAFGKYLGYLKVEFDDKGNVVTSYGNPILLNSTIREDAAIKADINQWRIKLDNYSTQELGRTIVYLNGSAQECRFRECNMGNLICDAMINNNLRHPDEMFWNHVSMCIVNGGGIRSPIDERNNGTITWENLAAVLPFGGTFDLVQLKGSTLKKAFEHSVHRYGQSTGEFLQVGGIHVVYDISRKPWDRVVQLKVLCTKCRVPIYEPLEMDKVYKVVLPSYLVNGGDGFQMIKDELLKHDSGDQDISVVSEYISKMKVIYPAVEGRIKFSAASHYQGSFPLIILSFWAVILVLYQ
Outline: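 Test agent at 1 mM with 500 μM AMP in 10 mM Hepes pH 7.4, 2 mM MgCl2, 1 mM CaCl2. Incubated 15 min at 37 °C, stopped at 99 °C for 10 min. Adenosine quantified by capillary electrophoresis, UV peak area at 260 nm.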

Row | SMILES | inhibition [%]
1 | COc1ccc(CCNc2cc(S(=O)(=O)O)c(N)c3c2C(=O)c2ccccc2C3=O)cc1OC | 44
2 | Nc1c(S(=O)(=O)O)cc(NC2CCCC2)c2c1C(=O)c1ccccc1C2=O | 51
3 | CC(C)Nc1cc(S(=O)(=O)O)c(N)c2c1C(=O)c1ccccc1C2=O | 15
4 | Cc1cc(Nc2ccccc2)c2c(c1N)C(=O)c1ccccc1C2=O | 4
5 | Nc1c(S(=O)(=O)O)cc(Nc2ccccc2S(=O)(=O)O)c2c1C(=O)c1ccccc1C2=O | 14
6 | Nc1c(S(=O)(=O)O)cc(Nc2ccc(C(=O)O)cc2)c2c1C(=O)c1ccccc1C2=O | 34
7 | Nc1c(S(=O)(=O)O)cc(Nc2cc(F)ccc2C(=O)O)c2c1C(=O)c1ccccc1C2=O | 60
8 | Nc1c(S(=O)(=O)O)cc(Nc2ccc(Cl)cc2C(=O)O)c2c1C(=O)c1ccccc1C2=O | 52
9 | Nc1c(S(=O)(=O)O)cc(Nc2ccc(Nc3ccccc3)cc2)c2c1C(=O)c1ccccc1C2=O | 37
10 | Nc1cc(Nc2cc(S(=O)(=O)O)c(N)c3c2C(=O)c2ccccc2C3=O)cc(C(=O)O)c1 | 44
11 | Cc1ccccc1Nc1cc(S(=O)(=O)O)c(N)c2c1C(=O)c1ccccc1C2=O | 33
12 | CCOc1ccccc1Nc1cc(S(=O)(=O)O)c(N)c2c1C(=O)c1ccccc1C2=O | 56
13 | Cc1ccc(Nc2cc(S(=O)(=O)O)c(N)c3c2C(=O)c2ccccc2C3=O)c(C)c1 | 47
14 | CCOc1ccc(Nc2cc(S(=O)(=O)O)c(N)c3c2C(=O)c2ccccc2C3=O)cc1 | 31
15 | Nc1c(S(=O)(=O)O)cc(NCCc2ccccc2)c2c1C(=O)c1ccccc1C2=O | 53
16 | Nc1c(S(=O)(=O)O)cc(Nc2cccc(C(=O)O)c2)c2c1C(=O)c1ccccc1C2=O | 26
17 | Nc1c(S(=O)(=O)O)cc(NCCc2ccc(Cl)cc2)c2c1C(=O)c1ccccc1C2=O | 62
18 | Nc1c(S(=O)(=O)O)cc(Nc2ccc(Br)cc2C(=O)O)c2c1C(=O)c1ccccc1C2=O | 56
19 | Nc1c(S(=O)(=O)O)cc(Nc2cc3ccccc3c3ccccc23)c2c1C(=O)c1ccccc1C2=O | 58
20 | CCOP(=O)(Cc1ccc(Nc2cc(S(=O)(=O)O)c(N)c3c2C(=O)c2ccccc2C3=O)cc1)OCC | 28
21 | Nc1c(S(=O)(=O)O)cc(Nc2cccc3ccc(S(=O)(=O)O)cc23)c2c1C(=O)c1ccccc1C2=O | 0
22 | Nc1c(S(=O)(=O)O)cc(NCc2ccccc2)c2c1C(=O)c1ccccc1C2=O | 43
23 | Nc1c(S(=O)(=O)O)cc(Nc2ccc(CC(=O)O)cc2)c2c1C(=O)c1ccccc1C2=O | 26
24 | Nc1c(S(=O)(=O)O)cc(Nc2cc(Cl)ccc2C(=O)O)c2c1C(=O)c1ccccc1C2=O | 27
25 | Nc1cccc(Nc2cc(S(=O)(=O)O)c(N)c3c2C(=O)c2ccccc2C3=O)c1 | 31
26 | COc1ccccc1Nc1cc(S(=O)(=O)O)c(N)c2c1C(=O)c1ccccc1C2=O | 9
27 | Cc1cccc(Nc2cc(S(=O)(=O)O)c(N)c3c2C(=O)c2ccccc2C3=O)c1C | 39
28 | Cc1ccc(C)c(Nc2cc(S(=O)(=O)O)c(N)c3c2C(=O)c2ccccc2C3=O)c1 | 26

target: T2, 5'-nucleotidase (Rattus norvegicus, UniProt P21588); assay: Inhibition of rat ecto-5'-nucleotidase expressed in Sf9 cells by capillary electrophoresis method
T2 sequence (P21588 whole entry): T1 sequence (whole entry)
Outline: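 Rat eN, GST-fused, made in Sf9 cells and purified on GSH-agarose. 500 μM AMP in Hepes pH 7.4 with Mg2+/Ca2+, 37 °C for 15 min. Adenosine measured by capillary electrophoresis at 260 nm. Inhibitor at 6-8 concentrations spanning about 3 log units. […] Three experiments, each in duplicate.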

Row | SMILES | Ki [µM]
29 | Cc1ccc(Nc2cc(S(=O)(=O)O)c(N)c3c2C(=O)c2ccccc2C3=O)cc1 | 360
30 | Nc1c(S(=O)(=O)O)cc(Nc2cccc3cc4ccccc4cc23)c2c1C(=O)c1ccccc1C2=O | 2.93
31 | Nc1c(S(=O)(=O)O)cc(Nc2ccc(Cl)cc2)c2c1C(=O)c1ccccc1C2=O | 4.81
32 | Nc1ccc(Nc2cc(S(=O)(=O)O)c(N)c3c2C(=O)c2ccccc2C3=O)cc1S(=O)(=O)O | 10
33 | Nc1c(S(=O)(=O)O)cc(NC2CCCCC2)c2c1C(=O)c1ccccc1C2=O | 1.66
34 | Nc1c(S(=O)(=O)O)cc(Nc2ccc(Oc3ccccc3)cc2)c2c1C(=O)c1ccccc1C2=O | 1.51
35 | Nc1c(S(=O)(=O)O)cc(Nc2ccc3cc(C(=O)O)ccc3c2)c2c1C(=O)c1ccccc1C2=O | 3.43
36 | Nc1c(S(=O)(=O)O)cc(Nc2ccc(S(=O)(=O)O)cc2)c2c1C(=O)c1ccccc1C2=O | 3.43
